# According to PubChem BioAssay AID652000 (Sanford-Burnham Center for Chemical Genomics, 2013):
# Screen size: about 2,400 compounds; fewer than 10 were called active.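 The calls were made as follows: active = activation of at least 50%; inactive = the rest.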 The list is a sample of the results.
# Biological target: G-protein coupled receptor 183 (Homo sapiens) (UniProt P32249)
# Experiment: EBI2 receptor activation without oxysterol – cell-based, single concentration, agonist mode, luminescence, counter-screen for EBI2 antagonist project, confirmation (AID 652000)
# Settings: EBI2-expressing cells, 60 min, at 5 µM, active compounds read high, 0% vehicle, 100% 7α,25-dihydroxycholesterol control
# Method in brief: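 material = beta-arrestin reporter cell line | input = 1500 cells in each well | technique = luminescent detection reagent readout | times = overnight seeding and 60-min compound at 37°C, 60-min detection at 25°C | control set = 7alpha,25-OHC wells as positive control | probe or stimulus = no added oxysterol for test compounds | dosing = one dose from 10 mM stock, 2.5 nL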
# Chain of G-protein coupled receptor 183 (Homo sapiens) (P32249 whole entry, looked up): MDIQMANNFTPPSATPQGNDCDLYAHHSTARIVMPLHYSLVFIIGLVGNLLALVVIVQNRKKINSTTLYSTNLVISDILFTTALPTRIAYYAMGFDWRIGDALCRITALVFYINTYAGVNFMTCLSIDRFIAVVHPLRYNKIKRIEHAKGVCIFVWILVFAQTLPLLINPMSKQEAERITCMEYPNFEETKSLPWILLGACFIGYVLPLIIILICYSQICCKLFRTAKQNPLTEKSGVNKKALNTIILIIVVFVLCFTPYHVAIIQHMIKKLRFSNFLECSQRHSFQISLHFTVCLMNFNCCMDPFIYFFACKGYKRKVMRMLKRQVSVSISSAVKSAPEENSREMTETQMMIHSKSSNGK
row,SMILES,activation
1,O=C(NCc1ccc(Cl)cc1)C1CCN(S(=O)(=O)c2cccs2)CC1,0.21% (inactive)
2,O=C(CCNS(=O)(=O)c1ccccc1)NCCSc1ccc(Br)cc1,-1.84% (inactive)
3,Cc1ccc(O/C=C2\OC(=O)c3ccccc32)cc1,-0.84% (inactive)
4,O=C(COc1ccc2ccccc2c1)N1CCN(C(=O)c2cccs2)CC1,0.16% (inactive)
5,COc1ccc(/C=C/C(=O)c2ccc(OC)cc2O)cc1,-0.61% (inactive)
6,Fc1ccc(N2CCN(Cc3cnc(Oc4ccc(Br)cc4)s3)CC2)cc1,1.8% (inactive)
7,CCOC(=O)N1CCN(C(=O)COc2ccc(Cl)cc2C)CC1,0.57% (inactive)
8,CN(Cc1ccc(F)cc1)C(=O)COc1ccc2ccccc2c1,0.62% (inactive)
9,Cc1ccc(S(=O)(=O)N2CCN(C(=O)CSc3cc(C)ccc3C)CC2)c(C)c1,1.03% (inactive)
10,Cc1ccc2oc(=O)c3cnn(CC(=O)N(Cc4ccco4)C4CCCCC4)c3c2c1,-0.75% (inactive)
11,Cc1cc(C)cc(Oc2nc3c(C)cccn3c(=O)c2/C=C(\C#N)C(=O)NC2CCS(=O)(=O)C2)c1 (stereo unspecified),-1.11% (inactive)
12,Cc1cc(Cl)c2oc(C(=O)N3CCC(O)(c4ccccc4)CC3)c(C)c2c1,-0.43% (inactive)
13,COc1ccc(CNC(=O)CN(c2ccc(OC)c(Cl)c2)S(=O)(=O)c2ccc(C)cc2)cc1,-1.61% (inactive)
14,Cc1ccc(N2CC(C(=O)Nc3ccc(S(=O)(=O)N4CCCC4)cc3)CC2=O)cc1C (stereo unspecified),1.21% (inactive)
15,O=C(C(c1ccccc1)c1ccccc1)N1CCN(CC(O)COc2ccccc2)CC1 (stereo unspecified),-0.02% (inactive)
16,O=C(CC(c1ccccc1)c1ccccc1)NCC(O)c1ccc([N+](=O)[O-])cc1 (stereo unspecified),-0.61% (inactive)
17,Cc1ccc(S(=O)(=O)N2CCN(CC(=O)N/N=C/c3ccc(Br)s3)CC2)cc1,0.71% (inactive)
18,N#CC(=C1CCCC1)c1nc(-c2ccc(Cl)cc2)cs1,-0.93% (inactive)
19,Cc1cc(OCC(=O)N2CCN(c3ncccn3)CC2)ccc1Cl,1.39% (inactive)

row,SMILES,activation
1,O=C(/C=C/c1ccc(Cl)cc1)N1CCN(c2ccccc2[N+](=O)[O-])CC1,1.03% (inactive)
2,O=C(Nc1ncc2c(n1)CC(c1ccco1)CC2=O)c1ccc(Cl)cc1 (stereo unspecified),1.34% (inactive)
3,CCOc1ccc(CCN2C(=S)N([C@@H](CC(C)C)CN3CCC[C@@H]3CN3C(=S)NC[C@@H]3Cc3ccc(O)cc3)C[C@@H]2Cc2ccc(O)cc2)cc1,-0.93% (inactive)
4,COc1ccc(OCC(=O)N2CCN(C(=O)COc3ccccc3)CC2)cc1,-0.25% (inactive)
5,O=C(NNC(=O)c1ccc2ccccc2c1)c1ccc(Cl)cc1,0.21% (inactive)
6,COc1cccc(-c2cc(C(=O)N3CCN(c4ccccc4OC)CC3)no2)c1,-0.66% (inactive)
7,COc1ccc(-c2cc(C3CCN(c4ncccc4[N+](=O)[O-])CC3)[nH]n2)cc1,-0.52% (inactive)
8,FC(F)(F)Oc1ccccc1C(c1nnnn1C1CCCCC1)N1CCN(C/C=C/c2ccccc2)CC1 (stereo unspecified),2.25% (inactive)
9,Cc1ccc(OCC(=O)N2CCN(C(=O)c3cccnc3)CC2)cc1,0.16% (inactive)
10,CC1CCc2sc3nc(N4CCN(CCO)CC4)n4ncnc4c3c2C1 (stereo unspecified),1.12% (inactive)
11,Cc1nc2ccc(C(=O)N3CCN(c4ccccc4)CC3)cc2s1,-1.39% (inactive)
12,Cc1cs/c(=N\N=C\c2ccc(O)cc2)n1Cc1ccco1,-0.2% (inactive)
13,CCOc1ccc(CN(Cc2ccco2)S(=O)(=O)c2ccc(-n3cnnn3)c(OC)c2)cc1,0.3% (inactive)
14,Fc1ccccc1/C=N/Nc1cc(N2CCCCC2)ncn1,-1.29% (inactive)
15,CC(C)Cn1c(N2CCN(C(=O)/C=C/c3ccccc3)CC2)nc2ccccc21,-1.2% (inactive)
16,COc1cccc(NC(=O)Cn2c3ccccc3c3nc4n(c(=O)c32)CCS4)c1,-1.89% (inactive)
17,Cc1ccc(OCCNC(=O)CCNS(=O)(=O)c2ccc(Br)cc2)cc1,-0.93% (inactive)
18,CCN(CC(=O)NCc1cccs1)C(=O)/C=C/c1ccc(C)cc1,0.57% (inactive)
19,Cc1cccc(N2CCN(C(=O)c3cc4c(=O)[nH]c5ccccc5c4n3C)CC2)c1C,2.57% (inactive)

row,SMILES,activation
1,O=C(COc1ccc2c(c1)CCC2)N1CCN(c2ccc(F)cc2)CC1,-1.43% (inactive)
2,O=C(COc1ccc(Cl)cc1)N1CCN(c2cccc(C(F)(F)F)c2)CC1,1.62% (inactive)
3,Cc1nc(-c2ccccc2)sc1C(=O)/C=C/c1ccccc1,1.39% (inactive)
4,N#Cc1ccc(C(c2nnnn2CCc2ccccc2)N2CCCCCC2)cc1 (stereo unspecified),0.07% (inactive)
5,COc1ccccc1N1CCN(C(=O)c2cc(=O)c3cc(C)ccc3o2)CC1,0.39% (inactive)
6,O=C(c1cc2cc(F)ccc2[nH]1)N1CCN(c2ccc(F)cc2)CC1,1.94% (inactive)
7,COc1ccc(NC(=O)N2CCC(Cc3ccccc3)CC2)cc1,-0.34% (inactive)
8,Cc1ccc(-c2nn(-c3ccccc3)cc2/C=C/C(=O)Nc2cccc(S(N)(=O)=O)c2)cc1,1.07% (inactive)
9,Cc1cccc(NC(=O)CN2CCN(C(=O)C3CCN(C(=O)/C=C/c4ccccc4)CC3)CC2)c1C,-0.88% (inactive)
10,Cc1ccc2oc(=O)c3cnn(CC(=O)N4CCCCCC4)c3c2c1,-0.61% (inactive)
11,CC(=O)c1nn(-c2ccc(C)cc2)cc1C(=O)c1cccc(Br)c1,1.07% (inactive)
12,COc1ccc([C@H]2CC(=O)C=C(c3ccc(C)cc3)C2)cc1,1.12% (inactive)
13,CCOc1ccc(C(C)=O)cc1COC(=O)c1cnc(Cl)c(Cl)c1,-0.57% (inactive)
14,O=C(c1cc2ccccc2s1)N1CCN(c2ccccn2)CC1,-1.48% (inactive)
15,CCC1Nc2ncnc(N3CCN(c4ccccc4)CC3)c2N(Cc2ccc(Cl)cc2)C1=O (stereo unspecified),-4.52% (inactive)
16,CC1(Cc2ccccc2C#N)C(=O)Nc2ccc(-c3ccc4[nH]ccc4c3)cc21 (stereo unspecified),-0.66% (inactive)
17,O=C(c1cc2ccccc2o1)N1CCN(S(=O)(=O)c2ccc(Cl)s2)CC1,0.16% (inactive)
18,COc1ccc(Nc2cc(Sc3ccc(OC)cc3)ncn2)cc1,-0.07% (inactive)
